{"source": "ChEMBL document CHEMBL1127289", "about": "“DNA-directed alkylating agents. 6. Synthesis and antitumor activity of DNA minor groove-targeted aniline mustard analogues of pibenzimol (Hoechst 33258)” (J Med Chem, 1994)", "key": {"CHO-AA8 [1]": {"system": "CHO-AA8", "experiment": "Concentration of the drug to inhibit chinese hamster ovary derived cell (AA8) growth in culture", "format": "functional, cell-based", "settings": "Cricetulus griseus", "in_short": "(§1)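 AA8 (wild-type) and UV4 (mutant) lines maintained in log phase in Alpha MEM with 10% fetal calf serum. Drug exposure for 18 h, ended by three washes in fresh medium, then a further 72 h growth. Cell density read by methylene blue staining. IC50 is the nominal concentration giving 50% of control density, with eight controls per plate. HF = IC50(AA8)/IC50(UV4).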"}, "Nucleic Acid [2]": {"system": "Nucleic Acid", "experiment": "(§2) Intrinsic association constant for reversible binding of compounds to calf thymus DNA at 20 degree C", "format": "functional", "set-up": "scale not given here", "settings": "Bos taurus"}, "Mus musculus [3]": {"species_on_record": "Mus musculus", "experiment": "Tested for percentage increase in lifespan of drug-treated tumor-bearing animals when treated at optimal dose", "format": "functional", "in_short": "(§3)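 P388 leukemia: 10^6 tumor cells inoculated intraperitoneally. 24 h later (day 1), a single intraperitoneal dose in 0.1 mL of 30% v/v EtOH/water. The optimal dose is given in mg/kg. ILS is the percentage increase in lifespan at the optimal dose; ILS > 20% is considered significant. Groups of 6 animals, with long-term survivors counted.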"}, "Mus musculus [4]": {"system": "Mus musculus", "experiment": "Tested for the intraperitoneal optimal dose of 0.1 mL in tumor cells", "format": "functional", "in_short": "as §3"}, "P388": {"system": "P388", "experiment": "Concentration of the drug to inhibit wild type P388 murine leukemia cell growth in culture", "format": "functional, cell-based", "settings": "Mus musculus", "in_short": "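P388 cells maintained in log phase in RPMI 1640 with 10% fetal calf serum. Drug present throughout 72 h growth. Final density read by a modified MTT method. IC50 is the nominal concentration reducing cell density to 50% of controls, with eight control cultures per plate.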"}, "[5]": {"experiment": "(§4) Hypersensitivity factor(HF) was determined as ratio of IC50(AA8) to IC50(UV4)", "format": "functional", "in_short": "as §1"}, "Nucleic Acid [6]": {"system": "Nucleic Acid", "experiment": "as §2", "format": "nucleic-acid assay", "settings": "Bos taurus"}, "Mus musculus [7]": {"species_on_record": "Mus musculus", "experiment": "Tested for percentage increase in lifespan of drug-treated tumor-bearing animals when treated at optimal dose; NA=Inactive", "format": "functional, organism-based", "in_short": "as §3"}, "Mus musculus [8]": {"species_on_record": "Mus musculus", "experiment": "Tested for percentage increase in lifespan of drug-treated tumor-bearing animals when treated at optimal dose; Inactive", "format": "functional, organism-based", "in_short": "as §3"}, "CHO-AA8 [9]": {"system": "CHO-AA8", "experiment": "as §4", "format": "functional, Cricetulus griseus", "in_short": "as §1"}}, "note": "pIC50: −log10 of the molar value. The source made the active and inactive calls.", "data": [{"smiles": "CN1CCN(c2ccc3[nH]c(-c4ccc5[nH]c(Cc6ccc(N(CCCl)CCCl)cc6)nc5c4)nc3c2)CC1", "values": [{"measurement": "pIC50", "setting": "CHO-AA8 [1]", "result": 5.82}, {"measurement": "DNA binding", "setting": "Nucleic Acid [2]", "result": 6.73, "unit": "M⁻¹"}, {"measurement": "ILS", "setting": "Mus musculus [3]", "result": 71, "unit": "%"}, {"measurement": "OD", "setting": "Mus musculus [4]", "result": 13.3, "unit": "mg/kg"}, {"measurement": "pIC50", "setting": "P388", "result": 6.07}, {"measurement": "Ratio", "setting": "[5]", "result": 59}]}, {"smiles": "CN1CCN(c2ccc3[nH]c(-c4ccc5[nH]c(CCc6ccc(N(CCCl)CCCl)cc6)nc5c4)nc3c2)CC1", "values": [{"measurement": "pIC50", "setting": "CHO-AA8 [1]", "result": 6.48}, {"measurement": "DNA binding", "setting": "Nucleic Acid [2]", "result": 6.3, "unit": "M⁻¹"}, {"measurement": "ILS", "setting": "Mus musculus [3]", "result": 52, "unit": "%"}, {"measurement": "OD", "setting": "Mus musculus [4]", "result": 3.9, "unit": "mg/kg"}, {"measurement": "pIC50", "setting": "P388", "result": 8.00}, {"measurement": "Ratio", "setting": "[5]", "result": 47}]}, {"smiles": "CN1CCN(c2ccc3[nH]c(-c4ccc5[nH]c(-c6ccc(O)cc6)nc5c4)nc3c2)CC1", "note": "[HOECHST 33258]", "values": [{"measurement": "DNA binding", "setting": "Nucleic Acid [6]", "result": "1.82 log M-1"}, {"measurement": "ILS", "setting": "Mus musculus [7]", "result": "inactive"}, {"measurement": "OD", "setting": "Mus musculus [4]", "result": 20, "unit": "mg/kg"}, {"measurement": "pIC50", "setting": "P388", "result": 5.92}]}, {"smiles": "CN1CCN(c2ccc3[nH]c(-c4ccc5[nH]c(CCCCCCc6ccc(N(CCCl)CCCl)cc6)nc5c4)nc3c2)CC1", "values": [{"measurement": "pIC50", "setting": "CHO-AA8 [1]", "result": 6.40}, {"measurement": "DNA binding", "setting": "Nucleic Acid [2]", "result": 3.89, "unit": "M⁻¹"}, {"measurement": "ILS", "setting": "Mus musculus [3]", "result": 23, "unit": "%"}, {"measurement": "OD", "setting": "Mus musculus [4]", "result": 8.9, "unit": "mg/kg"}, {"measurement": "pIC50", "setting": "P388", "result": 7.22}, {"measurement": "Ratio", "setting": "[5]", "result": 20}]}, {"smiles": "CN1CCN(c2ccc3[nH]c(-c4ccc5[nH]c(CCCc6ccc(N(CCCl)CCCl)cc6)nc5c4)nc3c2)CC1", "values": [{"measurement": "pIC50", "setting": "CHO-AA8 [1]", "result": 5.88}, {"measurement": "DNA binding", "setting": "Nucleic Acid [2]", "result": 4.55, "unit": "M⁻¹"}, {"measurement": "ILS", "setting": "Mus musculus [8]", "result": "inactive"}, {"measurement": "OD", "setting": "Mus musculus [4]", "result": 5.9, "unit": "mg/kg"}, {"measurement": "pIC50", "setting": "P388", "result": 7.70}, {"measurement": "Ratio", "setting": "[5]", "result": 46}]}, {"smiles": "CN1CCN(c2ccc3[nH]c(-c4ccc5[nH]c(-c6ccc(N(CCCl)CCCl)cc6)nc5c4)nc3c2)CC1", "values": [{"measurement": "pIC50", "setting": "CHO-AA8 [1]", "result": 5.77}, {"measurement": "Ratio", "setting": "CHO-AA8 [9]", "result": 24}, {"measurement": "DNA binding", "setting": "Nucleic Acid [6]", "result": "7.52 log M-1"}, {"measurement": "ILS", "setting": "Mus musculus [3]", "result": 106, "unit": "%"}, {"measurement": "OD", "setting": "Mus musculus [4]", "result": 30, "unit": "mg/kg"}, {"measurement": "pIC50", "setting": "P388", "result": 6.10}]}, {"smiles": "CN1CCN(c2ccc3[nH]c(-c4ccc5[nH]c(-c6ccc(N(C)CCCl)cc6)nc5c4)nc3c2)CC1", "values": [{"measurement": "pIC50", "setting": "CHO-AA8 [1]", "result": 5.24}, {"measurement": "ILS", "setting": "Mus musculus [3]", "result": 86, "unit": "%"}, {"measurement": "OD", "setting": "Mus musculus [4]", "result": 30, "unit": "mg/kg"}, {"measurement": "pIC50", "setting": "P388", "result": 6.30}, {"measurement": "Ratio", "setting": "[5]", "result": 14}]}, {"smiles": "CCN(CCCl)c1cc(CN(C)C)cc(NC(=O)c2ccc(C(=O)Nc3cc(CN(C)C)cc(N(CC)CCCl)c3)cc2)c1", "values": [{"measurement": "pIC50", "setting": "P388", "result": 5.15}]}, {"smiles": "CCN(CC)c1ccc(-c2nc3cc(-c4nc5cc(N6CCN(C)CC6)ccc5[nH]4)ccc3[nH]2)cc1", "values": [{"measurement": "pIC50", "setting": "CHO-AA8 [1]", "result": 5.00}, {"measurement": "Ratio", "setting": "CHO-AA8 [9]", "result": 1.5}, {"measurement": "DNA binding", "setting": "Nucleic Acid [6]", "result": "6.24 log M-1"}, {"measurement": "ILS", "setting": "Mus musculus [3]", "result": 50, "unit": "%"}, {"measurement": "OD", "setting": "Mus musculus [4]", "result": 20, "unit": "mg/kg"}, {"measurement": "pIC50", "setting": "P388", "result": 5.92}]}]}
